Tests used:
[1] = target: Mitogen-activated protein kinase 7 (Homo sapiens, UniProt Q13164); assay: Inhibition of EGF-induced BMK1 autophosphorylation in human HeLa cells by SDS-PAGE analysis; assay type: cell-based
[2] = Plasma clearance in mouse at 1 mg/kg, iv; assay type: ADME, organism-based; set-up: dose 1 mg/kg, route intravenous
Summary of the method: (§1)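 Single-dose pharmacokinetics: rats given 1 mg/kg intravenous or 2 mg/kg oral; mice given 1 mg/kg intravenous or 10 mg/kg oral. Plasma concentration profiles yield Tmax, Cmax, AUC0-∞, half-life, plasma clearance, Vss and oral bioavailability.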

PC-3 = assay: Antiproliferative activity against human PC3 cells after 72 hrs; assay type: functional, cell-based; settings: PC-3, 72 h
NCI-H1299 = assay: Antiproliferative activity against human NCI-H1299 cells after 72 hrs; assay type: functional, cell-based; settings: NCI-H1299, 72 h
[3] = Volume of distribution at steady state in mouse at 1 mg/kg, iv; assay type: ADME, organism-based; set-up: dose 1 mg/kg, route intravenous; settings: in vivo, read-out: Vdss; summary of the method: as §1
SK-N-AS = assay: Antiproliferative activity against human SK-N-AS cells after 72 hrs; assay type: functional, cell-based
MCF7 = assay: Antiproliferative activity against human MCF7 cells after 72 hrs; assay type: functional, cell-based; settings: MCF7, 72 h
AU565 = assay: Antiproliferative activity against human AU565 cells after 72 hrs; assay type: functional, cell-based; settings: AU565, 72 h
[4] = AUC (0 to infinity) in mouse at 10 mg/kg, po; assay type: ADME, organism-based; set-up: time infinity, dose 10 mg/kg, route oral; settings: plasma; summary of the method: as §1
BPH-1 = assay: Antiproliferative activity against human BPH1 cells after 72 hrs; assay type: functional, cell-based; settings: BPH-1, 72 h
NCI-H522 = assay: Antiproliferative activity against human NCI-H522 cells after 72 hrs; assay type: functional, cell-based; settings: NCI-H522, 72 h
[5] = Cmax in mouse at 10 mg/kg, po; assay type: ADME, organism-based; set-up: dose 10 mg/kg, route oral; settings: in vivo; summary of the method: as §1
[6] = Half life in mouse at 1 mg/kg, iv; assay type: ADME, organism-based; set-up: dose 1 mg/kg, route intravenous; settings: in vivo; summary of the method: as §1
[7] = AUC (0 to infinity) in mouse at 1 mg/kg, iv; assay type: ADME, organism-based; set-up: time infinity, dose 1 mg/kg, route intravenous; settings: plasma; summary of the method: as §1
[8] = Oral bioavailability in mouse at 10 mg/kg; assay type: ADME, organism-based; settings: in vivo; summary of the method: as §1
[9] = Tmax in mouse at 10 mg/kg, po; assay type: ADME, organism-based; set-up: dose 10 mg/kg, route oral; settings: in vivo; summary of the method: as §1
[10] = target: Serine/threonine-protein kinase DCLK1 (Homo sapiens, UniProt O15075); assay: Binding affinity to DCAMKL1 by immobilized ligand displacement assay
Summary of the method: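 Dissociation constant (Kd) measured in the Ambit KINOMEScan competition binding format, which reads kinase displacement from an immobilized ligand.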

[11] = target: Non-receptor tyrosine-protein kinase TNK1 (Homo sapiens, UniProt Q13470); assay: Binding affinity to TNK1 by immobilized ligand displacement assay
Summary of the method: (§2)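 KINOMEscan-type competition binding: displacement of kinase from an immobilized ligand; Kd values determined for individual kinases.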

[12] = target: Serine/threonine-protein kinase DCLK2 (Homo sapiens, UniProt Q8N568); assay: Binding affinity to DCAMKL2 by immobilized ligand displacement assay; summary of the method: as §2
[13] = Plasma clearance in rat at 2 mg/kg, po; assay type: ADME, organism-based; set-up: dose 2 mg/kg, route oral; summary of the method: as §1
[14] = Cmax in rat at 2 mg/kg, po; assay type: ADME, organism-based; set-up: dose 2 mg/kg, route oral; settings: in vivo; summary of the method: as §1
[15] = AUC (0 to infinity) in rat at 1 mg/kg, iv; assay type: ADME, organism-based; set-up: time infinity, dose 1 mg/kg, route intravenous; settings: plasma; summary of the method: as §1
[16] = Tmax in rat at 1 mg/kg, iv; assay type: ADME, organism-based; set-up: dose 1 mg/kg, route intravenous; settings: in vivo; summary of the method: as §1
HeLa = assay: Antitumor activity against human HeLa cells xenografted in mouse assessed as inhibition of tumor growth at 50 mg/kg, ip bid for 28 days; assay type: functional; settings: route intraperitoneal
Summary of the method: (§3)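 HeLa cell xenograft in mice; tumor-bearing animals injected intraperitoneally with 50 mg/kg or vehicle solution twice daily for 28 days; tumor growth compared against vehicle.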

[17] = Half life in rat at 1 mg/kg, iv; assay type: ADME, organism-based; set-up: dose 1 mg/kg, route intravenous; settings: in vivo; summary of the method: as §1
Mus musculus = assay: Toxicity in human HeLa cells xenografted mouse assessed as tolerability at 50 mg/kg ip bid for 28 days; assay type: organism-based; set-up: dose 50 mg/kg, route intraperitoneal; settings: in vivo; summary of the method: as §3
[18] = Cmax in rat at 1 mg/kg, iv; assay type: ADME, organism-based; set-up: dose 1 mg/kg, route intravenous; settings: in vivo; summary of the method: as §1
[19] = Plasma clearance in rat at 1 mg/kg, iv; assay type: ADME, organism-based; set-up: dose 1 mg/kg, route intravenous; summary of the method: as §1
[20] = AUC (0 to infinity) in rat at 2 mg/kg, po; assay type: ADME, organism-based; set-up: time infinity, dose 2 mg/kg, route oral; settings: plasma; summary of the method: as §1
[21] = Oral bioavailability in rat at 2 mg/kg; assay type: ADME, organism-based; settings: in vivo; summary of the method: as §1
[22] = Volume of distribution at steady state in rat at 1 mg/kg, iv; assay type: ADME, organism-based; set-up: dose 1 mg/kg, route intravenous; settings: in vivo, read-out: Vdss; summary of the method: as §1
[23] = Tmax in rat at 2 mg/kg, po; assay type: ADME, organism-based; set-up: dose 2 mg/kg, route oral; settings: in vivo; summary of the method: as §1
Rattus norvegicus = assay: Half life in rat at 2 mg/kg, po; assay type: ADME, organism-based; set-up: dose 2 mg/kg, route oral; settings: in vivo; summary of the method: as §1
[24] = target: Cyclin-G-associated kinase (Homo sapiens) (UniProt O14976); assay: Binding affinity to GAK at 10 uM by immobilized ligand displacement assay
Summary of the method: (§4)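 Ambit KINOMEScan competition binding panel (402 kinases). Kinase displacement from an immobilized ligand is read relative to a DMSO control. Hits are kinases showing more than […] displacement. The text gives the test concentration as 10 μM.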

[25] = tested on: Mast/stem cell growth factor receptor Kit (Homo sapiens), P10721 [L576P]; assay: Binding affinity to KIT L576P mutant at 10 uM by immobilized ligand displacement assay; summary of the method: as §4
[26] = target: Protein-tyrosine kinase 6 (Homo sapiens) (UniProt Q13882); assay: Binding affinity to BRK at 10 uM by immobilized ligand displacement assay; summary of the method: as §4
[27] = target: Myosin light chain kinase family member 4 (Homo sapiens) (UniProt Q86YV6); assay: Binding affinity to MYLK4 at 10 uM by immobilized ligand displacement assay; summary of the method: as §4
[28] = target: Macrophage colony-stimulating factor 1 receptor (Homo sapiens) (UniProt P07333); assay: Binding affinity to c-FMS at 10 uM by immobilized ligand displacement assay; summary of the method: as §4
[29] = tested on: Tyrosine-protein kinase ABL1 (Homo sapiens), P00519 [F317I]; assay: Binding affinity to ABL1 F317I mutant at 10 uM by immobilized ligand displacement assay; summary of the method: as §4
Sequence of Tyrosine-protein kinase ABL1 (Homo sapiens), P00519 [F317I] (P00519 whole entry F317I): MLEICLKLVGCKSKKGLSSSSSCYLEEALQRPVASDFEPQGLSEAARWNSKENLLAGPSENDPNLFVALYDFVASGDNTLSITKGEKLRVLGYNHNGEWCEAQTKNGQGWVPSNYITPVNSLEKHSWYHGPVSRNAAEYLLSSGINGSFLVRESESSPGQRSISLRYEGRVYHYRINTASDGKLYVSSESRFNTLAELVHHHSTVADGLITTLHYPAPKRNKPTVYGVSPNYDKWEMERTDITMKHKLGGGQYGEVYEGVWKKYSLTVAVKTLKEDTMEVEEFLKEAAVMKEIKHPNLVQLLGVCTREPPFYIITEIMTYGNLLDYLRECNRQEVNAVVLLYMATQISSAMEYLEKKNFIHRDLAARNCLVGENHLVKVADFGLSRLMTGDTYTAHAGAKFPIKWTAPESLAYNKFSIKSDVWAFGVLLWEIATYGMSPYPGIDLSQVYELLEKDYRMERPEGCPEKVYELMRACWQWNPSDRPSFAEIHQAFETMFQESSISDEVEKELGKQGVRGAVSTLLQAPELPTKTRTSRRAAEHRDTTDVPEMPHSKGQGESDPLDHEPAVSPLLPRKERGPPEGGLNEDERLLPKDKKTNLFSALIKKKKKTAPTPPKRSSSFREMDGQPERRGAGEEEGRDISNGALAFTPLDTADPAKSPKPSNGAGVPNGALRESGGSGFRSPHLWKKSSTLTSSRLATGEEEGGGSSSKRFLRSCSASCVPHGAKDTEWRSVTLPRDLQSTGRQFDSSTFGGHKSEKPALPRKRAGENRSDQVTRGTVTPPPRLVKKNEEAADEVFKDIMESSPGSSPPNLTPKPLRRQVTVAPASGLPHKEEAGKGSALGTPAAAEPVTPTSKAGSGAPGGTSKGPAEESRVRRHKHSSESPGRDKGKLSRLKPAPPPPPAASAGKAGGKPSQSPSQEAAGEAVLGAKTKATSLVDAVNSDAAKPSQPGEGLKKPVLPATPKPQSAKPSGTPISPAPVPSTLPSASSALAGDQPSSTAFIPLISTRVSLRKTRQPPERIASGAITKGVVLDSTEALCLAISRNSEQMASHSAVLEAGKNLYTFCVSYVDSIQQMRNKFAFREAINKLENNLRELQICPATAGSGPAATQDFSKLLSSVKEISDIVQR

Sequence of Mitogen-activated protein kinase 7 (Q13164 whole entry): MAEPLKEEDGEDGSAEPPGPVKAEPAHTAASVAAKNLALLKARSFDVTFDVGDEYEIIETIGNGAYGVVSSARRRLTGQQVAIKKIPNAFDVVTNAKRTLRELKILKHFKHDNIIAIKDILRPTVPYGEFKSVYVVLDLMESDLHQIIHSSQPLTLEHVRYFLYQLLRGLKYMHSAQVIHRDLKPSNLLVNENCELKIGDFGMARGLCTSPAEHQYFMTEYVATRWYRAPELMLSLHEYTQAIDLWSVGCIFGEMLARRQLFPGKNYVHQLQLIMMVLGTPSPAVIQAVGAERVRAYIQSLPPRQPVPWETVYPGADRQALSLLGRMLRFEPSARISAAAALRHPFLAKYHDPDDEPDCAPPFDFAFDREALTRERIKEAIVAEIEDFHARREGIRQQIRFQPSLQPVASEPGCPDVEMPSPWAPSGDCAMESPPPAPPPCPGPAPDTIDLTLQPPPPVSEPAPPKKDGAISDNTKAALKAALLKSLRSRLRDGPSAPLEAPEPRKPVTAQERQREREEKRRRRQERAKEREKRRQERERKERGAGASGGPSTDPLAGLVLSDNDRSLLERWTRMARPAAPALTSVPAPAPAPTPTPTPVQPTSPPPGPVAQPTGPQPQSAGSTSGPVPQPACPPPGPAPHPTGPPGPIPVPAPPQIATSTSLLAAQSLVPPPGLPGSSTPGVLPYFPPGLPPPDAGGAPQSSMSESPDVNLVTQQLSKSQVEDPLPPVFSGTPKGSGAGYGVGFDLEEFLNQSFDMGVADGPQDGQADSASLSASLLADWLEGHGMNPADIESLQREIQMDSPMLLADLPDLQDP
Sequence of Non-receptor tyrosine-protein kinase TNK1 (Q13470 whole entry): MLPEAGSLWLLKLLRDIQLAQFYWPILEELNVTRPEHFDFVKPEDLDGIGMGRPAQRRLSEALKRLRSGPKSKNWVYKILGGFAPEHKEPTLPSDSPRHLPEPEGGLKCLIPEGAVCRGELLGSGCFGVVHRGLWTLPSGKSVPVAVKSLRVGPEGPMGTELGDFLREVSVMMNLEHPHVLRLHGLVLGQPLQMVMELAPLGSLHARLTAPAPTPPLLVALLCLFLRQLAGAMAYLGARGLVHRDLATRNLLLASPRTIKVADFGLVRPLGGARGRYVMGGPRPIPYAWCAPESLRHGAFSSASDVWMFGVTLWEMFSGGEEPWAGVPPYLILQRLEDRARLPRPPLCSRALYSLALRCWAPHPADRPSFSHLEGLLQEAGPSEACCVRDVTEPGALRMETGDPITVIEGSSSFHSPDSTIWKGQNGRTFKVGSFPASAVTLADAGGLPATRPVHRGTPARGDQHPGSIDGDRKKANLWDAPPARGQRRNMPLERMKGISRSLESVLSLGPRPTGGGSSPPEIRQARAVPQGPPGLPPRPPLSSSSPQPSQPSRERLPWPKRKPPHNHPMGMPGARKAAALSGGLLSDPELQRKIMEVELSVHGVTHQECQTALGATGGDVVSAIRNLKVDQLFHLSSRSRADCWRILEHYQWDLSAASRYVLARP
Sequence of Myosin light chain kinase family member 4 (Homo sapiens) (Q86YV6 whole entry): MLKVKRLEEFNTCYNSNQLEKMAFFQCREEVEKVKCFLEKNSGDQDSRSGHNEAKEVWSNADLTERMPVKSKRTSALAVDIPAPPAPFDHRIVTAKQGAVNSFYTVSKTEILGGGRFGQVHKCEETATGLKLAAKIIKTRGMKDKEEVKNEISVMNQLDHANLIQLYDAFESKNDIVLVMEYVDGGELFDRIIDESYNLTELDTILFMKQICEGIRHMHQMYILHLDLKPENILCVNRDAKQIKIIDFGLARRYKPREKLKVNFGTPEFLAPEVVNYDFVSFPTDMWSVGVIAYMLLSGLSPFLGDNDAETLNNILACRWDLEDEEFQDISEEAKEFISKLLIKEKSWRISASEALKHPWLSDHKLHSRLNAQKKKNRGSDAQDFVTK
Sequence of Protein-tyrosine kinase 6 (Homo sapiens) (Q13882 whole entry, looked up): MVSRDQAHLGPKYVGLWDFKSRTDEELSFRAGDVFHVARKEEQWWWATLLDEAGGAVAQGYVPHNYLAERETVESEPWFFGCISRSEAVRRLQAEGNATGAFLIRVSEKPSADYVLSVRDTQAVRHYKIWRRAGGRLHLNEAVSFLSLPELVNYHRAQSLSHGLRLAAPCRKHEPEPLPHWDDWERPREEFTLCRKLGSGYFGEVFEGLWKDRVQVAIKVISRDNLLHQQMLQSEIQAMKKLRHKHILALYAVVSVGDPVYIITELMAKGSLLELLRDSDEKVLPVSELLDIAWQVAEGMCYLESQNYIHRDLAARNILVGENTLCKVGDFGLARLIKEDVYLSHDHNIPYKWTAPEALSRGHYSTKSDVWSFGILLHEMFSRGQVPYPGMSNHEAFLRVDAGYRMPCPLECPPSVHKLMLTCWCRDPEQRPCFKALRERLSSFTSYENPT
Sequence of Serine/threonine-protein kinase DCLK2 (Q8N568 whole entry): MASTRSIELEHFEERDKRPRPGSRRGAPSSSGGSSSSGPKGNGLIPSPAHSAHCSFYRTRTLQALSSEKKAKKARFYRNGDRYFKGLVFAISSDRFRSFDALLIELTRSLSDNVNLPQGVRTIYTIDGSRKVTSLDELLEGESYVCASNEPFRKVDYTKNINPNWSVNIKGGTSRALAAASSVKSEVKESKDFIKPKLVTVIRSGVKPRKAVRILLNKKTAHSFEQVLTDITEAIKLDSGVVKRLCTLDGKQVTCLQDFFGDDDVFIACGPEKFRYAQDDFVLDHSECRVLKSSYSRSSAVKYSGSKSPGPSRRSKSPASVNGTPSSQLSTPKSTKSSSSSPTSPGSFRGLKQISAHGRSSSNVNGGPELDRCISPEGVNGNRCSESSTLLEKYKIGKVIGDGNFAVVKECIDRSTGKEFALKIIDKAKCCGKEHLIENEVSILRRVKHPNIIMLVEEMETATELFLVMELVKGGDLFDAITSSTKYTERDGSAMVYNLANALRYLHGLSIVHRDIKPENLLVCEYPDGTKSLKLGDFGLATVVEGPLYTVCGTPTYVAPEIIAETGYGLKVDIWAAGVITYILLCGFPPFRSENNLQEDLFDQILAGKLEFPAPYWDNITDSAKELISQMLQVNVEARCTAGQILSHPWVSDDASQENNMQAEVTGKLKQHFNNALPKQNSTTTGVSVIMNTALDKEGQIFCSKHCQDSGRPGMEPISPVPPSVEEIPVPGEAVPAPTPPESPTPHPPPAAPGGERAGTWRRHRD
Sequence of Serine/threonine-protein kinase DCLK1 (O15075 whole entry): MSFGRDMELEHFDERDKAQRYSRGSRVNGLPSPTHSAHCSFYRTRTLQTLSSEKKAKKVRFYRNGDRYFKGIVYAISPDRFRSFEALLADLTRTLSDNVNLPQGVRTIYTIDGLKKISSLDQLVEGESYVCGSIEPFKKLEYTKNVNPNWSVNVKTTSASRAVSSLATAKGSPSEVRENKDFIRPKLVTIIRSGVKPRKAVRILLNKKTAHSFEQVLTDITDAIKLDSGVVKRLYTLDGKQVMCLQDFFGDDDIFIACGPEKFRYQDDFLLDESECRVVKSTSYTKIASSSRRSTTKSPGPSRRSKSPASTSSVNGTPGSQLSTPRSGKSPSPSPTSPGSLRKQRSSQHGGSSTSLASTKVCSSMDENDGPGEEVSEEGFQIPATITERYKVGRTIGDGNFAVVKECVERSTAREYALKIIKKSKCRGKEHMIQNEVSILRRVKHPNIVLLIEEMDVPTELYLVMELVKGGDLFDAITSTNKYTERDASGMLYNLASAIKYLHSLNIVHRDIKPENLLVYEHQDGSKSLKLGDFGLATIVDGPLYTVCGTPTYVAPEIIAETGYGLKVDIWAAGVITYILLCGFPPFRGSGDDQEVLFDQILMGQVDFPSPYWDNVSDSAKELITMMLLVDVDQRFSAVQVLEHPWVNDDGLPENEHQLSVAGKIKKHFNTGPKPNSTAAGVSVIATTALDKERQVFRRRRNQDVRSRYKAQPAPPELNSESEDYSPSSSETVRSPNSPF

COc1cc(N2CCN(C)CC2)ccc1Nc1ncc2c(n1)N(C)c1ccc(Cl)cc1C(=O)N2C
IC50 [1]: 1240 nM

COc1cc(N2CCN(C)CC2)ccc1Nc1ncc2c(n1)N(C1CCCC1)c1ccccc1C(=O)N2C
IC50 [1]: 200 nM

COc1cc(N2CCNCC2)ccc1Nc1ncc2c(n1)N(C)c1ccccc1C(=O)N2C
IC50 [1]: 230 nM

CCN1c2ccccc2C(=O)N(C)c2cnc(Nc3ccc(N4CCN(C)CC4)cc3OC)nc21
IC50 [1]: 200 nM

Cc1cc(N2CCN(C)CC2)ccc1Nc1ncc2c(n1)N(C)c1ccccc1C(=O)N2C
IC50 [1]: 280 nM

COc1cc(N2CCOCC2)ccc1Nc1ncc2c(n1)N(C)c1ccccc1C(=O)N2C
IC50 [1]: 260 nM

COc1cc(C(=O)NCCN(C)C)ccc1Nc1ncc2c(n1)N(C)c1ccccc1C(=O)N2C
IC50 [1]: 240 nM

COc1cc(N2CCN(C)CC2)ccc1Nc1ncc2c(n1)N(C)c1cc(F)ccc1C(=O)N2C
IC50 [1]: 1320 nM

COc1cc(C(=O)N2CCC(N3CCCC3)CC2)ccc1Nc1ncc2c(n1)N(C)c1ccccc1C(=O)N2C
clearance [2]: 18.4 mL/min/kg | EC50 (PC-3): 3600 nM | EC50 (NCI-H1299): 4200 nM | Vd [3]: 5.36 L/kg | EC50 (SK-N-AS): 4400 nM | EC50 (MCF7): > 10000 nM | EC50 (AU565): > 10000 nM | AUC(0-inf) [4]: 7870 ng·h/mL | EC50 (BPH-1): 1600 nM | EC50 (NCI-H522): 950 nM | IC50 [1]: 130 nM | Cmax [5]: 1290 ng/mL | half-life [6]: 2.62 h | AUC(0-inf) [7]: 907 ng·h/mL | bioavailability [8]: 86.6% | Tmax [9]: 2 h

COc1cc(N2CCN(C)CC2)ccc1Nc1ncc2c(n1)N(C)c1cc(Cl)ccc1C(=O)N2C
IC50 [1]: 11400 nM

COc1cc(N2CCC(O)CC2)ccc1Nc1ncc2c(n1)N(C)c1ccccc1C(=O)N2C
IC50 [1]: 240 nM

CN1C(=O)c2ccccc2N(C)c2nc(Nc3ccc(S(N)(=O)=O)cc3)ncc21
IC50 [1]: 310 nM

COc1cc(N2CCN(C)CC2)ccc1Nc1ncc2c(n1)N(C)c1ccc(C)cc1C(=O)N2C
IC50 [1]: 3100 nM

COc1cc(N2CCN(C)CC2)ccc1Nc1ncc2c(n1)N(C)c1ccccc1C(=O)N2C
Kd [10]: 1.2 nM | Kd [11]: 29 nM | Kd [12]: 10 nM

CCOc1cc(N2CCC(O)CC2)ccc1Nc1ncc2c(n1)N(C)c1ccccc1C(=O)N2C
CL/F [13]: 37 mL/min/kg | Cmax [14]: 247 ng/mL | AUC(0-inf) [15]: 658 ng·h/mL | Tmax [16]: 4.8 min | inhibition in vivo at 50 mg/kg (HeLa): 95% | half-life [17]: 2 h | Activity (Mus musculus): Non-toxic | Cmax [18]: 439 ng/mL | clearance [19]: 25.5 mL/min/kg | AUC(0-inf) [20]: 903 ng·h/mL | bioavailability [21]: 68.6% | Vd [22]: 3.4 L/kg | Tmax [23]: 0.5 h | t1/2 (Rattus norvegicus): 3.4 h

COc1cc(C2CCN(C)CC2)ccc1Nc1ncc2c(n1)N(C)c1ccccc1C(=O)N2C
IC50 [1]: 260 nM

COc1cc(N2CCN(C)CC2)ccc1Nc1ncc2c(n1)N(C)c1ccccc1C(=O)N2
inhibition [24]: > 90% | inhibition [25]: > 90% | inhibition [26]: > 90% | inhibition [27]: > 90% | inhibition [28]: > 90% | inhibition [29]: > 90%

COc1cc(N2CCN(C)CC2)ccc1Nc1ncc2c(n1)N(C(C)C)c1ccccc1C(=O)N2C
IC50 [1]: 230 nM

COc1cc(C(=O)NC2CCN(C)CC2)ccc1Nc1ncc2c(n1)N(C)c1ccccc1C(=O)N2C
IC50 [1]: 320 nM

— ChEMBL document CHEMBL1671850, “Discovery of a benzo[e]pyrimido-[5,4-b][1,4]diazepin-6(11H)-one as a Potent and Selective Inhibitor of Big MAP Kinase 1” (ACS Med Chem Lett, 2011)
